pIC50: −log10 of the molar value. Values joined by “and” are separate entries in the source; they are usually repeats but may differ in a detail not shown here. Equal values may be shown once. Where only a bound is given, the exact number is not on record here.

Broadly, the pIC50 is the IC50 on a negative log10 scale, so that one unit is a factor of ten.

The target of experiment [1] is Poly(ADP-ribose) glycohydrolase (Bos taurus) (UniProt O02776). Description: (§1) The compound was tested for its ability to inhibit recombinant bovine polyadenosine diphosphoribose glycohydrolase catalytic fragment (rPARG-CF). The method, boiled down: (§2)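 PARG activity was measured with 10 µM [α-32P]ADP-ribose polymers as substrate and varying inhibitor concentrations, with an inhibitor-free control. Enzyme was 0.25 ng of bovine thymus PARG, purified with a Red-Sepharose step, or 5 ng of rPARG-CF. Runs were done at least in triplicate. IC50 came from a sigmoidal fit of % activity against log[inhibitor].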
Chain of Poly(ADP-ribose) glycohydrolase (Bos taurus) (O02776 whole entry, the tested form may be a part): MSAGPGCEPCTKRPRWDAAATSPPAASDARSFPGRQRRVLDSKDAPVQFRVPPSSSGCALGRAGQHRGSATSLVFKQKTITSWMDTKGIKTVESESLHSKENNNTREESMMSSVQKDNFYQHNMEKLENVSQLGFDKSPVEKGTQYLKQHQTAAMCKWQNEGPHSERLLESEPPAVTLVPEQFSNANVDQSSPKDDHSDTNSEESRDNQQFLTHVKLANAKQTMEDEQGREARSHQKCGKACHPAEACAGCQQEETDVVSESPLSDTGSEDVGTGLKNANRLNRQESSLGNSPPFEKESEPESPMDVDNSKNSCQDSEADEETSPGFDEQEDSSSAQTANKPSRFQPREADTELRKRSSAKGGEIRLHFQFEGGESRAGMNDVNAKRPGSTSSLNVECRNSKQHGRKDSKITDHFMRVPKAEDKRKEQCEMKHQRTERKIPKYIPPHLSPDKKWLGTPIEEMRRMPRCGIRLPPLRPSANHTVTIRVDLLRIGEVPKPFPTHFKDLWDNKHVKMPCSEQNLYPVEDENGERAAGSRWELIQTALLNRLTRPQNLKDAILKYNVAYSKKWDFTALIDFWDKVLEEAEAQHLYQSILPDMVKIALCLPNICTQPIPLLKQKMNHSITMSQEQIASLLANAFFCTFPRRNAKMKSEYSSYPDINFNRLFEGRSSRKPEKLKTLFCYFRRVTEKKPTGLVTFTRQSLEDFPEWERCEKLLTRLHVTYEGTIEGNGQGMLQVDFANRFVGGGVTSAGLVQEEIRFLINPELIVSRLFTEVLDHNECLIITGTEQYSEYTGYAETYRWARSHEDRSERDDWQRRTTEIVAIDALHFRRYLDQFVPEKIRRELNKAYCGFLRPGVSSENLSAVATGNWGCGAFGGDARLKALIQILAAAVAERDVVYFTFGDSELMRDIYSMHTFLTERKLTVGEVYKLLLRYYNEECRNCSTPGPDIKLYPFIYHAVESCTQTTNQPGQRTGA

The target is the same in experiment [2]. Description: (§3) The compound was tested for its ability to inhibit bovine thymus polyadenosine diphosphoribose glycohydrolase (bPARG). The method, boiled down:
as §2

Experiment [3] deals with T1, Poly(ADP-ribose) glycohydrolase (Bos taurus, UniProt O02776). The description is as §1. The method, boiled down: as §2
T1 sequence (O02776 whole entry): as the sequence (O02776 whole entry, the tested form may be a part) above
The target of experiment [4] is T1, Poly(ADP-ribose) glycohydrolase. The experiment is described as §3. Put shortly:
as §2

As to `[N-]=[N+]=Nc1nc(N)c2ncn(C3O[C@H](COP(=O)(O)OP(=O)(O)OC[C@H]4NC[C@H](O)[C@@H]4O)[C@@H](O)[C@H]3O)c2n1` (stereo partly drawn), the Log IC50 in experiment [1] was 2.17 µM; in experiment [2], 2.45 µM. For the same compound, the negative logarithm of the IC50 (pIC50) is 3.83 in experiment [3] and 3.54 in experiment [4].

For `Nc1ncnc2c1ncn2C1O[C@H](COP(=O)(O)OP(=O)(O)OCC2C[C@@H](O)CN2)[C@@H](O)[C@H]1O` (stereo partly drawn) [ADENOSINE DIPHOSPHATE (HYDROXYMETHYL)PYRROLIDINE MONOALCOHOL], the Log IC50 in experiment [1] amounted to 0.623 µM; in experiment [2], 0.48 µM. Moreover, the pIC50 in experiment [3] is 5.38; in experiment [4], 5.51.

In the case of `Nc1nc2c(ncn2C2O[C@H](COP(=O)(O)OP(=O)(O)OCC3NC[C@H](O)[C@@H]3O)[C@@H](O)[C@H]2O)c(=O)[nH]1` (stereo partly drawn), the negative-log IC50 (pIC50) in experiment [3] was 3.01; in experiment [4] it was < 3.00.

As for `Nc1ncnc2c1nc(NCCCCCCNC(=O)C(F)(F)F)n2C1O[C@H](COP(=O)(O)OP(=O)(O)OC[C@H]2NC[C@H](O)[C@@H]2O)[C@@H](O)[C@H]1O` (stereo partly drawn), in experiment [1], the Log IC50 was 2.75 µM. Moreover, in experiment [3], the pIC50 is 3.24.

`[N-]=[N+]=Nc1nc2c(N)ncnc2n1C1O[C@H](COP(=O)(O)OP(=O)(O)OC[C@H]2NC[C@H](O)[C@@H]2O)[C@@H](O)[C@H]1O` (stereo partly drawn): the pIC50 was 6.36 in experiment [3] and 6.41 in experiment [4].

Consider `Nc1ncnc2c1ncn2C1O[C@H](COP(=O)(O)OP(=O)(O)OCC2CCCN2)[C@@H](O)[C@H]1O` (stereo partly drawn) [ADENOSINE DIPHOSPHATE (HYDROXYMETHYL)PYRROLIDINE], for which the values for the Log IC50 in experiment [1] and in experiment [2] were 1.8 µM and 1.28 µM, respectively. Besides, the pIC50 in experiment [3] is 4.20; in experiment [4] it was 4.72.

Consider `Nc1nc(O)c2ncn(C3O[C@H](COP(=O)(O)OP(=O)(O)OCC4NC[C@H](O)[C@@H]4O)[C@@H](O)[C@H]3O)c2n1` (stereo partly drawn), for which the Log IC50 in experiment [1] is 2.99 µM; in experiment [2], > 3 µM.

As for `Nc1ncnc2c1nc(Sc1ccc(Cl)cc1)n2C1O[C@H](COP(=O)(O)OP(=O)(O)OC[C@H]2NC[C@H](O)[C@@H]2O)[C@@H](O)[C@H]1O` (stereo partly drawn), the Log IC50 in experiment [1] was 2.07 µM. The negative-log IC50 (pIC50) in experiment [3] was 3.92.

As to `Nc1ncnc2c1ncn2[C@@H]1O[C@H](CO[P@](=O)(O)O[P@@](=O)(O)OC[C@H]2NC[C@H](O)[C@@H]2O)[C@@H](O)[C@H]1O` [ADENOSINE DIPHOSPHATE (HYDROXYMETHYL)PYRROLIDINEDIOL], the pIC50 was 5.85 and 6.00 in experiment [3]; 6.48 in experiment [4].

For the compound `NCCCCCCNc1nc2c(N)ncnc2n1C1O[C@H](COP(=O)(O)OP(=O)(O)OC[C@H]2NC[C@H](O)[C@@H]2O)[C@@H](O)[C@H]1O` (stereo partly drawn), in experiment [1], the Log IC50 amounted to 0.97 µM. For the same compound, the pIC50 in experiment [3] was 5.02.

As for `CCCCCCNc1ncnc2c1ncn2C1O[C@H](COP(=O)(O)OP(=O)(O)OCC2NC[C@H](O)[C@@H]2O)[C@@H](O)[C@H]1O` (stereo partly drawn), the Log IC50 in experiment [1] stood at 2.71 µM. Further, in experiment [3], the pIC50 is 3.29.

(Values after ChEMBL document CHEMBL1145115, “SAR analysis of adenosine diphosphate (hydroxymethyl)pyrrolidinediol inhibition of poly(ADP-ribose) glycohydrolase” (J Med Chem, 2003).)
